# Screening results deposited in PubChem BioAssay by several laboratories.
# UPR XBP1 act = activators of adaptive arm of unfolded protein response (XBP1) | activation, % at 20 µM | CHO-XBP1 luciferase reporter, IRE1-XBP1 UPR activation, luminescence; percent of tunicamycin response, DMSO as zero | 330,000 compounds, 0.33% hits | AID 463104;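 active means versus positive control, 20 µM dose yields 30% or more activation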;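 further: 100% = tunicamycin at 10 µg/mL and 0% = DMSO only wells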
#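 Material: IRE1-XBP1 luciferase reporter CHO line / Quantity: one thousand reporter cells per well / Buffer or medium: F12 with 10% serum / Compound: 20 µM single concentration, DMSO 1% / Times: 6 h treatment, 37 °C / Detection: Steady-Glo luciferase glow luminescence, 10 min after reagent addition / Benchmarks: tunicamycin high, DMSO low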
# V-ATPase pHluor = yeast V-ATPase proton transport regulation by pHLuorin | S. cerevisiae, pHLuorin cytosolic pH fluorescence | response, % at 10 µM | 350,000 compounds, 0.37% hits | AID 504577; in the data active means response mostly above about 7.3%, no sharp cut-off; inactive means mostly below about 5.4%; further: actives read high
# TbMetRS inhib = Trypanosoma brucei MetRS inhibition; purified T. brucei MetRS, ATP depletion, Kinase-Glo luminescence; inhibition, % at 11.9 µM; 360,000 compounds, 0.4% hits;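 active means inhibition above a per-plate cutoff of the control wells' mean inhibition plus 3 SD, cut at about 5.5% in these data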;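 further: 0% = DMSO wells median and 100% = median of wells with control inhibitor compound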
#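 Assay system: T. brucei methionyl-tRNA synthetase, purified | Medium: HEPES buffer with MgCl2, KCl, DTT, spermine, BSA, pyrophosphatase | Compound: 11.9 µM single point | Incubation: 15 min enzyme-compound preincubation, 2 h reaction, 10 min detection, 25 °C | Measured by: Kinase-Glo luciferase luminescence reporting remaining unconsumed ATP | Measure: % inhibition normalized to control-well medians | Replication: Singlicate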
# CHOP inh = CHOP inhibition in unfolded protein response; inhibition, % at 10 µM; 220,000 compounds, 3.8% hits; CHO-K1 CHOP-promoter luciferase, tunicamycin-induced, 15-18 h;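 active means compounds that reduced the stress-induced luciferase reporter signal by more than about 70% of percent inhibition, limit read from the data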;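 further: 0% = tunicamycin plus vehicle and 100% = wells without tunicamycin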
# CHOP UPR activ = activators of apoptotic arm of unfolded protein response (CHOP) | CHO-CHOP luciferase reporter, UPR activation, luminescence; percent of tunicamycin response over DMSO baseline | activation, % at 10 µM | 330,000 compounds, 0.34% hits | AID 449763;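 active means at 10 µM dose, activation of 40% or more, normalized to positive control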;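 further: 100% = tunicamycin at 10 µg/mL and 0% = DMSO alone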
#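 Assay system: CHO-CHOP cells, stable luciferase reporter of PERK-eIF2a-CHOP signalling / Buffer or medium: F12 plus 10% serum / Compound dosing: one dose, 10 µM in 0.5% DMSO / Times: 6 h compound treatment, 37 °C / Technique: luciferase luminescence / Read-out: % reporter activation, DMSO baseline versus tunicamycin full activation / Benchmarks: tunicamycin and DMSO controls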
# * hit, by the source's call; . = no result given. Shown is part of a subset that was picked to be rich in hits.
SMILES,UPR XBP1 act,V-ATPase pHluor,TbMetRS inhib,CHOP inh,CHOP UPR activ
Cc1ccc(Cn2nnc3c(=O)[nH]c(C4CCN(S(=O)(=O)c5ccc(F)cc5)CC4)nc32)cc1,-3.4,1.4,-0.5,84.1*,0.6
COC(=O)c1ccccc1NC(=O)c1sc(=S)n(C)c1N,0.2,7.1,-0.8,82.5*,0.7
Cc1cc(/C=N/NC(N)=S)c(C)n1-c1ccc(Cl)c(Cl)c1,22.8,-0.6,0.0,27.2,4.6
Cc1cc(Br)ccc1NC(=O)CNC(=O)Cn1ncc(Cl)c(Cl)c1=O,-8.3,0.2,0.1,105.8*,23.5
Cc1cccc(C)c1NC(=O)CSc1nc(-c2ccco2)cc(C(F)(F)F)n1,-1.7,-0.8,0.6,84.7*,2.3
Cc1ccc(N=N/C(=C\O)C(=O)c2ccncc2)cc1,0.0,0.2,-0.3,88.6*,3.4
CCN(CC)c1ccc(/C=N/NC(=O)Nc2ccccc2)cc1,5.8,-1.7,0.0,-19.6,6.1
O=C(NC1CCCCC1)C(c1cccnc1)N(C(=O)CCl)c1ccc(F)cc1 (stereo not drawn),.,0.6,-1.1,88.1*,.
Cc1ccc(-c2nnn(CC(=O)N3CCCc4ccccc43)n2)cc1,-0.6,5.9,-0.7,84.4*,0.4
O=C(COC(=O)c1ccc2c(c1)C(=O)N(c1cccc3ncccc13)C2=O)c1ccc(Cl)cc1,-3.2,7.0,-0.7,87.5*,-1.7
CCOC(=O)c1sc(NC(=O)CN2C(=O)NC3(CC(C)CC(C)(C)C3)C2=O)c(C(=O)OCC)c1C (stereo not drawn),-2.3,-3.9,0.0,3.1,2.2
Cc1ccc(C)c(C2=NNC(=NCc3ccccc3)SC2)c1,.,0.2,-0.3,27.7,.
N#Cc1cc2c(nc1Cl)CCC2,-2.4,-0.6,0.2,8.3,0.8
Cc1cc2oc(=O)cc(Cn3ncc(Cl)c(Cl)c3=O)c2cc1Cl,-7.9,1.2,0.5,105.1*,1.9
COc1cc(S(=O)(=O)Nc2ccccc2C(=O)N2CCCCC2)ccc1NC(C)=O,-2.9,0.3,-0.4,.,1.1
COc1ccc(CNC(=O)OC2CC3CC2[C@H]2CCCCN2C3=O)cc1 (stereo partly drawn),.,.,-0.4,.,.
Cc1ccc(NS(=O)(=O)c2ccc(NC(=O)CSc3ccc(Cl)cc3)cc2)c(C)c1,-0.6,-3.7,0.8,70.3*,-0.4
O=C(O)C1CCCCC1C(=O)NCc1ccccn1 (stereo not drawn),1.1,0.6,0.2,4.7,-1.4
Cc1oc(-c2ccc(F)cc2)nc1CN1CCCC(C(=O)N2CCOCC2)C1 (stereo not drawn),-4.1,6.2,-0.5,.,-1.6
CCOC(=O)c1c(NC(=O)Cn2cnc([N+](=O)[O-])n2)sc2c1CCCC2,-1.0,4.0,-0.4,75.2*,-0.7
COc1ccc(Cl)cc1NC(=O)c1nc2nc(C)cc(C(F)F)n2n1,0.9,-2.1,0.0,73.6*,1.3
O=C(NCCCN1CCCC1=O)C1CCCO1 (stereo not drawn),1.4,-7.8,-0.8,25.4,0.5
Cc1ccc(-c2nc(CS(=O)CC(=O)NCc3ccccc3)c(C)o2)cc1 (stereo not drawn),-3.5,-5.6,-1.7,22.4,-2.3
Cc1cc(C)cc(OCC(=O)Nc2ccccc2N2CCCCC2)c1,-2.9,-1.9,0.1,86.0*,0.5
COc1ccc(C(c2nnnn2C2CCCC2)N2CCC(C)CC2)cc1 (stereo not drawn),1.1,2.2,-0.6,82.9*,0.1
SMILES,UPR XBP1 act,V-ATPase pHluor,TbMetRS inhib,CHOP inh,CHOP UPR activ
CNc1oc(-c2cccc3ccccc23)nc1C#N,8.9,-1.5,0.4,40.9,4.0
COc1ccc2c(c1)[nH]c1c(N3CCN(Cc4ccc5c(c4)OCO5)CC3)ncnc12,6.4,-0.2,2.4,74.8*,8.2
Cc1nc(NCCc2ccccc2)c2oc3ccccc3c2n1,1.4,-0.1,0.0,75.9*,4.8
Cc1cc(OC(=O)c2cc(F)c(F)cc2Cl)nc(C)n1,-1.3,-1.9,-0.8,-21.2,-1.3
Cc1ccc(NCc2nnc(SCC(=O)N3CCCc4ccccc43)o2)c(C)c1,2.4,-2.8,-0.5,74.7*,-0.7
Cc1ccc(C(NC(=O)NC(C)c2ccccc2)C(Cl)(Cl)Cl)cc1F (stereo not drawn),-3.4,2.0,-0.1,86.5*,3.1
CCCCn1nnnc1C(c1ccccc1)N1CCN(c2cc(C)ccc2C)CC1 (stereo not drawn),.,.,0.2,.,.
CN(CC(=O)Nc1ccc(F)cc1)C(=O)CSc1nc2ncc(Cl)cc2[nH]1,0.4,74.1*,-0.5,0.0,0.5
O=C(NNC(=O)c1ccc(F)cc1F)c1ccc(-n2cnnn2)cc1,-5.0,1.2,-0.2,.,-0.7
CO[C@@H]1CN(C)C(=O)c2cc(NC(=O)Nc3ccc4c(c3)OCO4)ccc2OC[C@@H](C)N(C)C[C@H]1C,.,.,0.4,.,.
CON1C(=O)C(=O)N(OC)C(C)(C)C1C (stereo not drawn),-2.5,-1.3,-0.3,-22.5,-1.5
CN(C)S(=O)(=O)c1cccc(NC(=O)c2ccc(Sc3nncn3C)c([N+](=O)[O-])c2)c1,0.9,4.1,0.2,6.8,0.4
Cn1c(=O)[nH]c(=O)c2c1nc(N1CCCCCC1)n2CCSc1nc2ccccc2o1,5.0,3.3,-1.1,-2.7,-0.4
Cc1oc(-c2cc3c(cc2Cl)OCO3)nc1CN1CCCC(C(=O)N2CCOCC2)C1 (stereo not drawn),0.3,15.7*,-0.5,30.6,0.8
CC(C)c1nc(SCC(=O)Nc2ccc3c(c2)OCO3)n[nH]1,3.4,3.6,-0.3,56.1,-2.0
COc1ccc(CNC(=O)C2CCN(S(=O)(=O)c3cccc(C(F)(F)F)c3)CC2)cc1,-0.8,6.2,-0.8,.,0.5
CCOC(=O)c1c(OCC)[nH]c2ccc(O)cc12,1.9,-0.6,0.0,72.5*,0.6
OC(c1ccc(F)c(F)c1)c1nc(-c2cccc(C(F)(F)F)c2)cs1 (stereo not drawn),.,.,0.1,.,.
O=C(COC(=O)c1ccccc1O)Nc1ccc(OC(F)F)cc1,2.6,3.2,-0.4,72.4*,2.3
O=C(CCCCCNc1nc(=S)[nH]c2ccccc12)NCCc1ccc(Cl)cc1,-2.1,2.1,0.1,83.5*,-0.2
COc1ccc(OCC(=O)Nc2ccc(S(=O)(=O)N3CCOCC3)cc2)cc1,-0.7,-1.9,0.1,5.6,0.8
O=C(O)CSc1nnc2c(n1)[nH]c1ccccc12,-0.2,0.6,1.2,10.0,1.4
CCC(=O)Nc1cccc(-c2cc3ccccc3oc2=O)c1,-1.1,-3.0,-0.2,47.7,3.6
Cc1ccc2nc(N(CCCN(C)C)C(=O)c3sc4ccccc4c3Cl)sc2c1,-0.6,2.8,0.3,79.8*,5.4
CC(C)(C)C1CCC(=NNS(=O)(=O)c2ccc(Br)cc2)CC1 (stereo not drawn),-2.0,0.1,-0.1,91.7*,-0.3
Cc1cccc2sc(NC(=O)Cn3c(C)csc3=O)nc12,5.1,-0.2,-0.4,.,-0.6
